# Pf Dd2 growth – inhibitors of Plasmodium falciparum Dd2 growth; P. falciparum Dd2 growth, SYBR Green, 72 h; active compounds read low; activity change, % at 10 µM; actives 2.3% (n = 94,000); in the data active = activity change below about -80%
# IDH1 R132H inh – inhibitors of human IDH1 R132H. actives 0.18% (n = 70,000). IDH1 R132H reductase, diaphorase/resazurin fluorescence, 60 min. inhibition, % at 10 µM. O75874; in the data active = inhibition above about 34%;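 note: 0% = DMSO and 100% = no enzyme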
# Target sequence (O75874 whole entry R132H): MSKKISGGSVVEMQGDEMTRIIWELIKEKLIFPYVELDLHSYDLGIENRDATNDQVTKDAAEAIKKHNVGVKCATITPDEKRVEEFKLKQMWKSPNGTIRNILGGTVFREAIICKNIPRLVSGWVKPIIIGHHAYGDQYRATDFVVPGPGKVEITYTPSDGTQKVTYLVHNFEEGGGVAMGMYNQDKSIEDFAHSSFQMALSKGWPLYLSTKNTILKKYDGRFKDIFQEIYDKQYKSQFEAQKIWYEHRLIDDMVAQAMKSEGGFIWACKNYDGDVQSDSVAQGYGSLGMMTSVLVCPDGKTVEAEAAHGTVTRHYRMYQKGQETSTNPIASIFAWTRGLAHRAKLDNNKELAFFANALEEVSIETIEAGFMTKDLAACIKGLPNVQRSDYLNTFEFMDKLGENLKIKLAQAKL
# T cruzi growth – inhibitors of T. cruzi proliferation. T. cruzi beta-gal in NIH3T3, GalScreen luminescence, 90 h. AID 624255. actives 5.9% (n = 77,000). inhibition, % at 8.34 µM;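 active = mean inhibition above about 93%, with at least 55% of replicates each passing it, limit read from the data, passing the limit was not always enough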
# KDM4C inh – inhibitors of human demethylase GASC-1 KDM4C; AID 720574; GST-KDM4C 2-372, H3K9me3 peptide, LANCE TR-FRET; inhibition, % at 12.5 µM; Q9H3R0; actives 0.15% (n = 96,000);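 active = mean replicate inhibition above about 25%, with at least 55% of replicates also reaching it, limit read from the data, passing the limit was not always enough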
#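 material = GST-tagged GASC-1 (JMJD2C) catalytic fragment, aa 2-372 | amount = enzyme final amount 10 nM | medium = HEPES buffer, pH 7.5, plus ascorbate | also added = H3K9me3 peptide substrate, Fe(II), 2-oxoglutarate | dosing = single dose | times = 30 min demethylation and 1 h detection at room temperature | detection = LANCE TR-FRET | read-out basis = Fall in 671/618 emission ratio as inhibition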
# * hit, by the source's call; / = no result given. A selection: hits, their analogues and other compounds. The true share with any hit is near 5.8%.
SMILES,Pf Dd2 growth,IDH1 R132H inh,T cruzi growth,KDM4C inh
COc1ccc(C#Cc2cnc3c(c2)C(=O)N([C@H](C)CO)C[C@H](C)[C@H](CN(C)S(=O)(=O)c2ccc(C)cc2)O3)cc1OC,-85*,1,92,-1
C[C@H](CO)N1C[C@H](C)[C@@H](CN(C)C(=O)c2cccnc2)Oc2cc(C#CC3CC3)ccc2S1(=O)=O,-25,42*,21,16
CCC(=O)N[C@H]1C=C[C@H](CC(=O)NCC2CCCCC2)O[C@@H]1CO,-88*,-1,-62,-1
CC=Cc1ccc2n(c1=O)C[C@@H]1N[C@H]2[C@H](C(=O)NCc2ccc3c(c2)OCO3)[C@H]1CO (mixture of isomers),/,/,-14,0
Cc1noc(C)c1NC(=O)N(C)C[C@H]1Oc2ccc(NS(=O)(=O)c3ccccc3)cc2C(=O)N([C@H](C)CO)C[C@H]1C,15,0,23,1
COc1cccc(-c2cn(CC[C@@H]3CC[C@H](NC(=O)CC4CC4)[C@@H](CO)O3)nn2)c1,5,7,4,55*
COc1ccc(S(=O)(=O)Nc2cccc3c2O[C@H](CN(C)Cc2ccc(C(=O)O)cc2)[C@@H](C)CN([C@H](C)CO)C3=O)cc1,10,1,-18,0
C[C@H]1CN([C@@H](C)CO)C(=O)c2cc(NC(=O)Cc3cn(C)c4ccccc34)ccc2O[C@H]1CN(C)Cc1ccccc1,-22,-13,27,1
C[C@@H]1CN([C@H](C)CO)C(=O)c2c(c3ccccc3n2C)-c2ccccc2CO[C@H]1CN(C)C(=O)Nc1ccc(F)cc1,-78,/,-49,-1
C[C@H]1CCCCO[C@H](CN(C)C(=O)Nc2ccc(C(F)(F)F)cc2)[C@@H](C)CN([C@@H](C)CO)C(=O)c2cc(NS(=O)(=O)c3ccc(F)cc3)ccc2O1,-82*,0,94,1
C[C@H]1CN([C@@H](C)CO)C(=O)c2ccccc2-c2ccccc2CO[C@H]1CN(C)S(=O)(=O)c1ccc(Cl)cc1,-83*,/,51,1
COc1ccc(S(=O)(=O)Nc2ccc3c(c2)C(=O)N([C@@H](C)CO)C[C@@H](C)[C@@H](CN(C)C(=O)Nc2cccc4ccccc24)OCCCC[C@H](C)O3)cc1,-88*,3,55,-4
COc1ccc2c3c(n(C)c2c1)[C@@H](CO)N(C(=O)C1CCC1)CC31CCN(C(=O)Nc2cccc(F)c2)CC1,-86*,/,/,-1
CN(C)CC#Cc1ccc([C@@H]2[C@@H](CO)N3CCCCN(C(=O)Nc4ccccc4F)C[C@H]23)cc1,-2,/,-11,4
C[C@@H]1CCCCO[C@H](CN(C)Cc2ccncc2)[C@H](C)CN([C@@H](C)CO)C(=O)c2cc(NC(=O)CCC(F)(F)F)ccc2O1,-4,75*,66,34*
C[C@H]1CN([C@@H](C)CO)C(=O)Cc2cc(NS(=O)(=O)c3ccc(F)cc3)ccc2O[C@H]1CN(C)CC1CCCCC1,-30,0,67,-2
CC(C)CC#Cc1cnc2c(c1)C(=O)N([C@@H](C)CO)C[C@@H](C)[C@@H](CN(C)C(=O)C1CCCCC1)O2,0,0,48,0
C[C@@H]1CN([C@@H](C)CO)C(=O)Cc2cc(NC(=O)Nc3ccc(F)cc3)ccc2O[C@H]1CN(C)Cc1ccncc1,8,34*,68,1
COCC(=O)N1[C@H](CO)[C@H](c2ccc(C#CCC3CCCC3)cc2)[C@@H]1C#N,-28,0,89,-1
C[C@H](CO)N1C[C@H](C)[C@H](CN(C)C(=O)Nc2ccc(F)cc2)OCCCC[C@H](C)Oc2ccc(NS(=O)(=O)c3cccs3)cc2C1=O,-43,0,59,1
C[C@H](CO)N1C[C@H](C)[C@H](CN(C)CC2CCCCC2)Oc2c(NS(=O)(=O)c3cccs3)cccc2C1=O,5,/,-5,1
CN(C)CC(=O)N1[C@@H]2c3ccc(-c4cccc(F)c4)c(=O)n3C[C@@H]2[C@@H](CO)[C@@H]1C(=O)NC1CCC1,7,/,65,0
COc1ccc(C#Cc2ccc([C@H]3[C@@H](CO)N4C(=O)CN(C(=O)c5ccccc5)C[C@@H]34)cc2)cc1,-23,/,/,0
COc1ccc(NC(=O)Nc2ccc3c(c2)C(=O)N([C@H](C)CO)C[C@H](C)[C@H](CN(C)S(=O)(=O)c2ccc(Cl)cc2)OCCCC[C@@H](C)O3)cc1,-82*,0,33,0
Cc1ccc(C)c(S(=O)(=O)NC(Cc2c[nH]c3ccccc23)C(=O)O)c1 (stereo unspecified),/,0,/,/
SMILES,Pf Dd2 growth,IDH1 R132H inh,T cruzi growth,KDM4C inh
O=C(Cc1ccccc1)N1CC[C@H]2[C@H](CO)Nc3ccc(C#Cc4cccc(F)c4)cc3[C@H]21,-59,/,/,-1
C[C@H](CO)N1C[C@H](C)[C@@H](CN(C)S(=O)(=O)c2ccc(Cl)cc2)Oc2ccc(NC(=O)CCCCCC(=O)Nc3ccccc3N)cc2C1=O,-86*,0,/,-3
COc1ccc2c3c(n(C)c2c1)[C@H](CO)N(C(=O)C1CC1)CC31CN(C(=O)C2CCOCC2)C1,-87*,/,/,1
COc1ccc(S(=O)(=O)N(C)C[C@@H]2OCCCC[C@@H](C)Oc3ccc(NC(=O)Nc4ccccc4)cc3C(=O)N([C@@H](C)CO)C[C@@H]2C)cc1,-83*,-1,74,0
C[C@@H]1CN([C@@H](C)CO)C(=O)c2cc(-c3ccc(C#N)cc3)cnc2O[C@@H]1CN(C)C(=O)Nc1ccccc1,43,6,55,33*
COc1ccccc1-c1ccc([C@@H]2[C@@H](CO)N3CCCCN(Cc4ccncc4)C[C@H]23)cc1,-8,/,58,4
C[C@H]1CN([C@@H](C)CO)C(=O)Cc2cc(NC(=O)C3CCCCC3)ccc2O[C@@H]1CN(C)S(C)(=O)=O,15,3,54,-1
C[C@@H]1CN([C@@H](C)CO)C(=O)Cc2cc(NS(=O)(=O)c3ccc(Cl)cc3)ccc2O[C@@H]1CN(C)Cc1ccc(C(=O)Nc2ccccc2N)cc1,-82*,0,/,3
C[C@@H]1CN([C@H](C)CO)C(=O)Cc2cc(NS(=O)(=O)c3ccc(Cl)cc3)ccc2O[C@@H]1CN(C)Cc1ccc(C(=O)Nc2ccccc2N)cc1,-85*,0,/,5
CCOC(=O)c1c(NC(=O)C2C3C=CC(C3)C2(C)C(=O)O)sc2c1CCCC2 (stereo unspecified),/,0,/,/
COc1ccc(S(=O)(=O)N[C@H]2CC[C@@H](CCn3cc(C(C)C)nn3)O[C@@H]2CO)cc1,13,0,-57,2
O=C(NCC[C@H]1CC[C@H](NS(=O)(=O)c2ccc(Cl)cc2)[C@H](CO)O1)Nc1ccc(F)cc1,3,/,/,0
Cc1noc(C)c1S(=O)(=O)N(C)C[C@@H]1OCc2ccccc2-c2c(n(C)c3ccccc23)C(=O)N([C@@H](C)CO)C[C@H]1C,17,0,11,0
COc1ccc(C#Cc2ccc([C@@H]3[C@H](CO)N4CCCCN(C(=O)Nc5cccc(F)c5)C[C@@H]34)cc2)cc1,-84*,/,62,-4
COc1cccc(NC(=O)C[C@H]2CC[C@@H]3[C@H](COc4ccc(NC(=O)C5CCC5)cc4C(=O)N3C)O2)c1,-28,/,/,1

# Compound activity deposited in PubChem BioAssay by Broad Institute.
